Source: ChEMBL document CHEMBL4613292, “5,6-Dihydroxypyrimidine Scaffold to Target HIV-1 Nucleocapsid Protein” (ACS Med Chem Lett, 2020)
Active and inactive are the calls of the source. No cut-off for these calls is given here.

Assays:
[1] = tested on: Human immunodeficiency virus 1; experiment: Antiviral activity against wild-type HIV1 NL4-3 infected in human TZM-bl cells infected with supernatants from virus-infected human MT2 cells treated with compound for 48 to 72 hrs assessed as reduction in viral replication after 2 days by bright Glo-luciferase reporter gene assay based BiCycle assay; type: functional, organism-based; details: Human immunodeficiency virus 1, NL4-3, TZM
Summary of the method: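 Two-round cell assay over the full replication cycle: MT-2 T cells are infected with wild-type reference strain NL4-3 in the first round, and reporter TZM-bl cells are infected in the second round. Values are given as mean ± deviation.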

[2] = Half life in C57BL/6 mouse at 2 mg/kg, iv or 5 mg/kg, po administered as single dose measured up to 24 hrs by LC-MS/MS analysis; type: ADME, organism-based; details: in vivo
[3] = Cytotoxicity against human HeLa cells assessed as reduction in cell viability; type: cell-based
[4] = target: Cytochrome P450 3A4 (Homo sapiens, UniProt P08684); experiment: Inhibition of human microsomal CYP3A4 expressed in baculovirus infected insect cells using luciferin-IPA as substrate preincubated with enzyme/substrate mixture for 30 mins followed by further incubation with NADPH for 30 mins by CYP450 luciferase Glo assay; type: ADME
Sequence of Cytochrome P450 3A4 (P08684 whole entry, the tested form may be a part): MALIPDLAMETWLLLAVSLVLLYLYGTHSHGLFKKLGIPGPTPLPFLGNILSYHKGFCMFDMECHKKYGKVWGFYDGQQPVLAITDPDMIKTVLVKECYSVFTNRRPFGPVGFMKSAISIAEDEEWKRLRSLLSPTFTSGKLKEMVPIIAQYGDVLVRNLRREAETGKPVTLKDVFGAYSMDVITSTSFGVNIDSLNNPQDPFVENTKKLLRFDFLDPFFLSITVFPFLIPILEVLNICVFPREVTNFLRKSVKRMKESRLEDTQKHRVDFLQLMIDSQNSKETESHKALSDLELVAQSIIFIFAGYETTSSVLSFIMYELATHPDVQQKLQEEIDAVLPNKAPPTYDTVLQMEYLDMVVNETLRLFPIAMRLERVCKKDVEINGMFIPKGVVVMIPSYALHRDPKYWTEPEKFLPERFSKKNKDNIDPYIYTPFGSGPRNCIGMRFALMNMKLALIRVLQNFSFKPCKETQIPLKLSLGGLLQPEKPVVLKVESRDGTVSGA

[5] = tested on: Human immunodeficiency virus 1; experiment: Ratio of IC50 for PI-resistant HIV1 11808 Nucleocapsid protein (11 to 55 residues) using Alexa488-5'-cTAR-3'-Dabcyl oligonucleotide as substrate to IC50 for HIV1 Nucleocapsid protein (11 to 55 residues) assessed as reduction in NC-induced cTAR DNA destabilization by measuring intrinsic fluorescence using Alexa488-5'-cTAR-3'-Dabcyl oligonucleotide as substrate at 20 degree C incubated for 15 mins by fluorescence assay
[6] = target: Cytochrome P450 2D6 (Homo sapiens, UniProt P10635); experiment: Inhibition of human microsomal CYP2D6 expressed in baculovirus infected insect cells using luciferin-ME as substrate preincubated with enzyme/substrate mixture for 30 mins followed by further incubation with NADPH for 30 mins by CYP450 luciferase Glo assay; type: ADME
Sequence of Cytochrome P450 2D6 (P10635 whole entry): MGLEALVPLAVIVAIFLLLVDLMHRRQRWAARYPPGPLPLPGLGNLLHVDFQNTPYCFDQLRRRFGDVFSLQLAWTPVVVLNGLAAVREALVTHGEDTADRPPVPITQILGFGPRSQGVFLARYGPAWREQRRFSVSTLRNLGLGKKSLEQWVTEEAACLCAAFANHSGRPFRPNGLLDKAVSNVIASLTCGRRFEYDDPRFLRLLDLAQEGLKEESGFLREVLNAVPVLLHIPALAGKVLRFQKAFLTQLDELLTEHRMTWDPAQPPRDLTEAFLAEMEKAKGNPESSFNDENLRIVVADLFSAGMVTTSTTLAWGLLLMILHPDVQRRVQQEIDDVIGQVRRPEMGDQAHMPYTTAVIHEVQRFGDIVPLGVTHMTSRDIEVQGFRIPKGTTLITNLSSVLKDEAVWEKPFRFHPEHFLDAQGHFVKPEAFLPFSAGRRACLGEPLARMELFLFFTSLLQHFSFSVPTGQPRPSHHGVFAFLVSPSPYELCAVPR

[7] = target: Human immunodeficiency virus type 1 integrase (Human immunodeficiency virus 1) (UniProt Q7ZJM1); experiment: Inhibition of wild type recombinant HIV1 His6-tagged integrase expressed in Escherichia coli BL21 using 18 nucleotide 3'-biotin labeled DNA acceptor as substrate upto 10 uM preincubated for 1 hr followed by substrate addition and further incubated for 90 mins in presence of recombinant LEDGF/p75 by HTRF assay
Sequence of Human immunodeficiency virus type 1 integrase (Human immunodeficiency virus 1) (Q7ZJM1 as listed by the source): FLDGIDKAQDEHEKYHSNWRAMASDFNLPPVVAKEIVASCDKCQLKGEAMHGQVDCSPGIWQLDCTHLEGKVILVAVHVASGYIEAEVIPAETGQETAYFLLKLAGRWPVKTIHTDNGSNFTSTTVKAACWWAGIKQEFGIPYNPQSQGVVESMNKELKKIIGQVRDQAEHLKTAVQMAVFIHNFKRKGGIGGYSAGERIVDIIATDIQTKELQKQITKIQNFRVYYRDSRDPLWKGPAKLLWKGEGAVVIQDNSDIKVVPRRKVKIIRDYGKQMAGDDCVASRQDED

[8] = target: Voltage-gated inwardly rectifying potassium channel KCNH2 (Homo sapiens, UniProt Q12809); experiment: Displacement of Tracer Red from human ERG measured after 4 hrs by fluorescence polarization assay
Sequence of Voltage-gated inwardly rectifying potassium channel KCNH2 (Q12809 whole entry, the tested form may be a part): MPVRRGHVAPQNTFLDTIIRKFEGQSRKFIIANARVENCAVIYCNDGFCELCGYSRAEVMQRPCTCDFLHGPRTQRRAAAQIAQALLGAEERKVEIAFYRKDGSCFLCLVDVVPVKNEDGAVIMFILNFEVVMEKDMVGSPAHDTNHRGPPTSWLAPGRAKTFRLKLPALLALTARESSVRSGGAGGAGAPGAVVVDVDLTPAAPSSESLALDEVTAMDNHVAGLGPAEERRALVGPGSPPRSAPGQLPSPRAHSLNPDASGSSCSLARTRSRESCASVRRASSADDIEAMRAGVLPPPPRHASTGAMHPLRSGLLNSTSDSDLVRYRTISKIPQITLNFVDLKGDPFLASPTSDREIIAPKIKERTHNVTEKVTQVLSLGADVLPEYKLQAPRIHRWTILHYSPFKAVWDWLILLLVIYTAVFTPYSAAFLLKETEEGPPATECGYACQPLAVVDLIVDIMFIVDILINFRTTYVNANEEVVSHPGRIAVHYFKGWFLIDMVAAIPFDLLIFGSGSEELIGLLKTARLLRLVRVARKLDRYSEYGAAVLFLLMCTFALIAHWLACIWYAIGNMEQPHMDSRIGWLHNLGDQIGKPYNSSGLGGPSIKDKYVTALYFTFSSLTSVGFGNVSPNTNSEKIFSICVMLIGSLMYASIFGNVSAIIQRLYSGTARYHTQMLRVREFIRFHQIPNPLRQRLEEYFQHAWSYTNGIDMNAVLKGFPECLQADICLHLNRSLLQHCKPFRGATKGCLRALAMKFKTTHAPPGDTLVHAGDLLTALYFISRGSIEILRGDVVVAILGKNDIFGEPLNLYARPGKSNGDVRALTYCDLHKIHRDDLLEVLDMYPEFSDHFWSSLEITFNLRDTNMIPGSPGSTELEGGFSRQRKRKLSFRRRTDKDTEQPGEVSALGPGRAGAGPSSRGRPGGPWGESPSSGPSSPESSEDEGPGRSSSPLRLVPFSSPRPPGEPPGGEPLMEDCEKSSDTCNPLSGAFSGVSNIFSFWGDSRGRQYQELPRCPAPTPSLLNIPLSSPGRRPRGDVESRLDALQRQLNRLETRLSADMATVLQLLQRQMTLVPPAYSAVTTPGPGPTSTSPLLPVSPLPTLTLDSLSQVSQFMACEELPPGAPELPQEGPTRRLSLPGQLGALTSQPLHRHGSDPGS

[9] = Inhibition of HIV1 Nucleocapsid protein (11 to 55 residues) assessed as reduction in NC-induced cTAR DNA destabilization by measuring intrinsic fluorescence using Alexa488-5'-cTAR-3'-Dabcyl oligonucleotide as substrate at 20 degree C incubated for 15 mins by fluorescence assay; parameters: species or system Human immunodeficiency virus 1; details: read-out: IC50
Summary of the method: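 Fluorescence NC-inhibition assay following destabilisation of cTAR DNA, the complement of the HIV-1 transactivation response element, dual-labelled with Alexa488 dye and Dabcyl quencher. NC protein at 1 μM, so the lowest measurable IC50 is 0.5 μM.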

[10] = Volume of distribution at steady state in C57BL/6 mouse at 2 mg/kg, iv or 5 mg/kg, po administered as single dose measured up to 24 hrs by LC-MS/MS analysis; type: ADME, organism-based; details: in vivo, read-out: Vdss
[11] = tested on: Human immunodeficiency virus 1; experiment: Antiviral activity against INI-resistant HIV1 11845; type: functional, organism-based; details: Human immunodeficiency virus 1, 11845
[12] = tested on: Human immunodeficiency virus 1; experiment: Antiviral activity against NNRTI-resistant HIV1 12231; type: functional, organism-based; details: Human immunodeficiency virus 1, 12231
[13] = Selectivity index, ratio of CC50 for human HeLa cells assessed as reduction in cell viability to EC50 for wild-type HIV1 NL4-3 infected in human TZM-bl cells infected with supernatants from virus-infected human MT2 cells treated with compound for 48 to 72 hrs assessed as reduction in viral replication after 2 days by bright Glo-luciferase reporter gene assay based BiCycle assay; type: toxicity; details: read-out: Ratio CC50/EC50
Summary of the method: (§1)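 Selectivity index is CC50 from the respective cytotoxicity assay (HeLa or PBMC) divided by EC50 from the two-round MT-2/TZM-bl NL4-3 assay.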

[14] = Half life in mouse hepatocytes at 3 uM by LC-MS/MS analysis; type: ADME, cell-based, Hepatocyte
[15] = tested on: Human immunodeficiency virus 1; experiment: Antiviral activity against PI-resistant HIV1 11808; type: functional, organism-based; details: Human immunodeficiency virus 1, 11808
[16] = tested on: Human immunodeficiency virus 1; experiment: Antiviral activity against NRTI-resistant HIV1 7401; type: functional, organism-based; details: Human immunodeficiency virus 1, 7401
[17] = Half life in mouse plasma at 3 uM by LC-MS/MS analysis; type: ADME, cell-free
[18] = tested on: Human immunodeficiency virus 1; experiment: Ratio of IC50 for NNRTI-resistant HIV1 12231 Nucleocapsid protein (11 to 55 residues) using Alexa488-5'-cTAR-3'-Dabcyl oligonucleotide as substrate to IC50 for HIV1 Nucleocapsid protein (11 to 55 residues) assessed as reduction in NC-induced cTAR DNA destabilization by measuring intrinsic fluorescence using Alexa488-5'-cTAR-3'-Dabcyl oligonucleotide as substrate at 20 degree C incubated for 15 mins by fluorescence assay
[19] = target: T1, Cytochrome P450 1A2 (Homo sapiens, UniProt P05177); experiment: Inhibition of human microsomal CYP1A2 expressed in baculovirus infected insect cells using luciferin-1A2 as substrate preincubated with enzyme-substrate mixture for 30 mins followed by further incubation with NADPH for 30 mins by CYP450 luciferase Glo assay; type: ADME
T1 sequence (P05177 whole entry): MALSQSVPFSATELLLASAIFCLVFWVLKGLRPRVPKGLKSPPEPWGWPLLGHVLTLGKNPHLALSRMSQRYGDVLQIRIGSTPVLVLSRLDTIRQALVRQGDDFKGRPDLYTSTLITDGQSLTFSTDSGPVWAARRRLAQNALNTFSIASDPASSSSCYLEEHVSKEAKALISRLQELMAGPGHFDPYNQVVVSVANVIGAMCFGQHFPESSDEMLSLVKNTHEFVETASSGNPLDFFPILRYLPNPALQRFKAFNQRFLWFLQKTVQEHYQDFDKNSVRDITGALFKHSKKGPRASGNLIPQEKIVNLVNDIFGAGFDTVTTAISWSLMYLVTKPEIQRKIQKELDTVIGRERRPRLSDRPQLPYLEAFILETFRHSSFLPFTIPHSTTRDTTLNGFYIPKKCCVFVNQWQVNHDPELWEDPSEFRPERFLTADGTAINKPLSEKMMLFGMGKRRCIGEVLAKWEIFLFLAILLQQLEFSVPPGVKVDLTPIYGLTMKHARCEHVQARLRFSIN

[20] = Half life in human hepatocytes at 3 uM by LC-MS/MS analysis; type: ADME, cell-based, Hepatocyte
[21] = tested on: Human immunodeficiency virus 1; experiment: Ratio of IC50 for INI-resistant HIV1 11845 Nucleocapsid protein (11 to 55 residues) using Alexa488-5'-cTAR-3'-Dabcyl oligonucleotide as substrate to IC50 for HIV1 Nucleocapsid protein (11 to 55 residues) assessed as reduction in NC-induced cTAR DNA destabilization by measuring intrinsic fluorescence using Alexa488-5'-cTAR-3'-Dabcyl oligonucleotide as substrate at 20 degree C incubated for 15 mins by fluorescence assay
[22] = Selectivity index, ratio of CC50 for human PBMC cells stimulated with phytohemagglutinin and interleukin-2 assessed as reduction in cell viability measured after 7 days by MTS assay to EC50 for wild-type HIV1 NL4-3 infected in human TZM-bl cells infected with supernatants from virus-infected human MT2 cells treated with compound for 48 to 72 hrs assessed as reduction in viral replication after 2 days by bright Glo-luciferase reporter gene assay based BiCycle assay; type: toxicity; details: read-out: Ratio CC50/EC50; summary of the method: as §1
[23] = Clearance in C57BL/6 mouse at 2 mg/kg, iv or 5 mg/kg, po administered as single dose measured up to 24 hrs by LC-MS/MS analysis; type: ADME, organism-based; details: in vivo
[24] = Oral bioavailability in C57BL/6 mouse at 5 mg/kg administered as single dose measured up to 24 hrs by LC-MS/MS analysis; type: ADME, organism-based; details: in vivo
Summary of the method: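 C57BL/6 mice were dosed 5 mg/kg orally, with a 2 mg/kg iv reference arm. Plasma was sampled at eight time points up to 24 h.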

[25] = tested on: Human immunodeficiency virus 1; experiment: Ratio of IC50 for NRTI-resistant HIV1 7401 Nucleocapsid protein (11 to 55 residues) using Alexa488-5'-cTAR-3'-Dabcyl oligonucleotide as substrate to IC50 for HIV1 Nucleocapsid protein (11 to 55 residues) assessed as reduction in NC-induced cTAR DNA destabilization by measuring intrinsic fluorescence using Alexa488-5'-cTAR-3'-Dabcyl oligonucleotide as substrate at 20 degree C incubated for 15 mins by fluorescence assay
[26] = Cytotoxicity against phytohemagglutinin and interleukin-2-stimulated human PBMC cells assessed as reduction in cell viability measured after 7 days by MTS assay; type: cell-based
[27] = Half life in human plasma at 3 uM by LC-MS/MS analysis; type: ADME, cell-free

Structure (SMILES) | EC50 [1] [nM] | half-life [2] [min] | CC50 [3] [nM] | IC50 [4] [µM] | Ratio IC50 [5] | IC50 [6] [µM] | IC50 [8] [µM] | IC50 [9] [µM] | Vd [10] [L/kg] | EC50 [11] [nM] | EC50 [12] [nM] | selectivity ratio [13] | half-life at 3 µM [14] [min] | EC50 [15] [nM] | EC50 [16] [nM] | half-life at 3 µM [17] [min] | IC50 [19] [µM] | half-life at 3 µM [20] [min] | selectivity ratio at 7 days [22] | CC50 at 168 h [26] [nM] | other results
C[C@@H](NC(=O)c1nc(-c2nccc3ccccc23)nc(O)c1O)C1CCCCC1 | 100 | 66 | 2100 | > 30 | 1.6 | > 30 | > 30 | 4 | 0.8 | 90 | 210 | 21 | 102 | 160 | 130 | 222 | > 30 | 156 | 50 | 5000 | inhibition [7]: inactive; Ratio IC50 [18]: 2; Ratio IC50 [21]: 0.9; clearance [23]: 30.2 mL/min/kg; bioavailability [24]: 26%; Ratio IC50 [25]: 1.3
C[C@@H](NC(=O)c1nc(-c2cc(Cl)ccn2)nc(O)c1O)C1CCCCC1 | 100 | 186 | 3000 | > 30 | 0.2 | > 30 | > 30 | 2 | 1.2 | 70 | 80 | 30 | 102 | 20 | 10 | > 360 | > 30 | > 240 | 25 | 2500 | Ratio IC50 [18]: 0.8; Ratio IC50 [21]: 0.7; half-life at 3 µM [27]: > 360 min; clearance [23]: 37.1 mL/min/kg; bioavailability [24]: 40%; Ratio IC50 [25]: 0.1
COc1ccnc(-c2nc(O)c(O)c(C(=O)N[C@H](C)C3CCCCC3)n2)c1 | 40 | 84 | 3000 | > 30 | 1.4 | > 30 | > 30 | 22 | 0.8 | 90 | 110 | 75 | 114 | 56 | 31 | > 1440 | > 30 | > 240 | 75 | 2700 | inhibition [7]: inactive; Ratio IC50 [18]: 2.8; Ratio IC50 [21]: 2.3; half-life at 3 µM [27]: > 360 min; clearance [23]: 33.1 mL/min/kg; bioavailability [24]: 25%; Ratio IC50 [25]: 0.8
C[C@@H](NC(=O)c1nc(-c2cc(C(F)(F)F)ccn2)nc(O)c1O)C1CCCCC1 | 400 |  | 6000 | > 30 |  | > 30 | > 30 | 12 |  |  |  | 15 | 144 |  |  | > 60 | > 30 | > 240 | 3 | 1100 | half-life at 3 µM [27]: > 60 min
